# High-throughput results: PubChem BioAssay, several laboratories
# T cruzi repl – T. cruzi replication inhibition | inhibition, % (no concentration beside the values) | T. cruzi beta-gal in NIH3T3, luminescence, 90 h | AID 1885 | actives 1.4% (n = 300,000);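 active = mean inhibition across valid replicates above about 55%, limit read from the data; inconclusive = mean below that limit but half or more replicates reach it; inactive = mean below it, under half of replicates reach it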;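 note: signal also drops with host cell toxicity which is not excluded here; 0% = plate median of DMSO wells and 100% = zero luminescence signal; higher percent means less beta-gal luminescence so fewer parasites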
#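 Assay system: NIH/3T3 host cells with β-galactosidase reporter T. cruzi; input: 5,000 host fibroblasts per well; compound: single 50 nL compound addition per well in DMSO; timing: ≥90 h infection period, 3 h prior cell attachment; measured by: GalScreen β-gal luminescence, detergent lysis, 60 min; evaluation: percent inhibition of parasite-derived β-gal signal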
# Beta cell apopt – blocks beta cell apoptosis; protection from apoptosis, % (test concentration not listed); INS-1E cytokine-induced death, ATP luminescence, 48 h; percent of positive-control rescue, neutral wells zero; actives 0.8% (n = 300,000);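 active = Every replicate reaches about 75%, or at least half do and their mean reaches it too, limit read from the data; inconclusive = At least half of replicates reach the limit but their mean does not; inactive = Under half of replicates reach the limit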;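 note: 0% = cytokine-treated negative control wells and 100% = positive control rescue; higher means more ATP so stronger rescue from cytokine killing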
# SKKanGAS inh – blocks kanamycin growth of S. pyogenes SKKanGAS strain; BacTiter-Glo, 6 h; inhibition, % at 7.5 µM; actives 1.3% (n = 300,000);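 active = mean replicate score, as percent of positive control median, at least 50; inconclusive = mean below 50 but one replicate at or above 50; inactive = mean and every replicate below 50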;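 note: strain carries kanamycin resistance gene driven by streptokinase promoter and grows in 40 µg/ml kanamycin; loss of luminescence reflects streptokinase promoter inhibition or plain growth inhibition; 0% = median of DMSO wells and 100% = positive control at its reference dose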
# Calb FLC – C. albicans growth modulation with fluconazole; growth inhibition, % (no concentration beside the values); C. albicans CaCi-2 + fluconazole, Alamar Blue growth, 48 h; actives 0.57% (n = 300,000);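 active = growth inhibition above about 58% in most replicates, limit read from the data, passing the limit was not always enough; inconclusive = exactly half the replicates above a set limit; inactive = most replicates below a set limit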;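 note: all wells also contain fluconazole at 8 µg/ml as a sub-toxic cotreatment; 0% = median of DMSO wells and 100% = median of geldanamycin control wells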
# CSC inhib – blocks cancer stem cells; cancer stem cell-like cells viability, luminescence; inhibition, % at 7.5 µM; actives 1.1% (n = 300,000); in the data active = inhibition above about 75%; inconclusive = no clear call, values can overlap the other calls; tested in HMLE shEcad cells
# Mdm2 MdmX PPI – inhibitors of human Mdm2/MdmX interaction | O15151+Q00987 | SaOS-2 split-luciferase Mdm2/MdmX complementation, luminescence | inhibition, % at 8 µM | actives 3% (n = 330,000) | AID 485346;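 active = inhibition of at least 50% at 8 µM in the primary screen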
# Target sequence (O15151 whole entry, looked up): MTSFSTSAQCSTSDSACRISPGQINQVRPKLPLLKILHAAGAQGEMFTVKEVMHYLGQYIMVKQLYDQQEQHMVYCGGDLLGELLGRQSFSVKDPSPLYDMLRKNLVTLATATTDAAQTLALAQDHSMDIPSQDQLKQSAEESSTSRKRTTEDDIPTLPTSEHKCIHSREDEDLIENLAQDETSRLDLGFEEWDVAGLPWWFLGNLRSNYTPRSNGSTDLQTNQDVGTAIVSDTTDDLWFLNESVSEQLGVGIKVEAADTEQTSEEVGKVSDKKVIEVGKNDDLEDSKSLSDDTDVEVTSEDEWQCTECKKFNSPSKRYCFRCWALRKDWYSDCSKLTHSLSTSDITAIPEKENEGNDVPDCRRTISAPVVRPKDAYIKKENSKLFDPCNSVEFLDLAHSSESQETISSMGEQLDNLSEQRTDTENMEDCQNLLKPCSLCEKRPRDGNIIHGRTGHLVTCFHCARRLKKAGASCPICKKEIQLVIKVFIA
# Target sequence (Q00987 whole entry, looked up): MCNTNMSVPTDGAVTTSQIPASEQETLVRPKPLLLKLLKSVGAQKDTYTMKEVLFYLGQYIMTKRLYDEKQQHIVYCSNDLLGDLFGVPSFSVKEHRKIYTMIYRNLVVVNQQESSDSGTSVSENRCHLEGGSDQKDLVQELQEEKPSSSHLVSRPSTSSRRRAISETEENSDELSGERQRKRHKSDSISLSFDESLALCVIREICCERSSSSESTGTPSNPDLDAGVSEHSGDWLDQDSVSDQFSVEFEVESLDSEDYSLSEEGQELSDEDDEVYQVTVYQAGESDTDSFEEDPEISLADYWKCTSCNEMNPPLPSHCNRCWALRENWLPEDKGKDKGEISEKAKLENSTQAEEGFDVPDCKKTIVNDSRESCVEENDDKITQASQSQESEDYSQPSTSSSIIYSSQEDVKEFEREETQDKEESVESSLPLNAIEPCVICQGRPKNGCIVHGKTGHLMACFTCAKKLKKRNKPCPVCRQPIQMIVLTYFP
# An asterisk follows results filed as active; ? = inconclusive; . = no result given. In the library only some 5.7% were active in any assay of this set; here they are far more common.
SMILES,T cruzi repl,Beta cell apopt,SKKanGAS inh,Calb FLC,CSC inhib,Mdm2 MdmX PPI
Cc1ccc(C)c(S(=O)(=O)N2CCN(C(=O)CCNC(=O)c3ccc(Br)cc3)CC2)c1,11.2,2.0,7.2,-6.1,.,-5.7
CN(C)CCCN(C(=O)c1ccc([N+](=O)[O-])s1)c1nc2cc3c(cc2s1)OCCO3,33.3,11.9,3.1,-6.2,0.5,34.6
O=C(Cn1ncc(Cl)c(Cl)c1=O)N1CCc2ccccc21,82.0*,.,-2.5,-4.8,.,.
COc1cccc(CNC(=O)CCC2CCCN(C/C=C/c3ccccc3OC)C2)c1 (configuration not stated),66.1*,-0.1,1.5,-8.1,-1.2,19.2
Cc1cc(N2CCN(C)CC2)nc2ccc(NC(=S)NC3CC3)cc12,32.5,-8.3,-2.4,-2.7,12.9,17.7
CCC1(c2ccc(Cl)cc2)NC(=S)N(c2ccccc2)N1 (configuration not stated),9.4,-4.2,7.9,117.4*,-4.4,-49.1
COc1cc(-c2cc(C(=O)Nc3ccccc3N3CCOCC3)c3ccccc3n2)cc(OC)c1OC,41.8,13.8,37.7,-4.0,-2.3,45.8
CCCC(CCC)C(=O)Oc1cc(C)[nH]c(=O)c1[N+](=O)[O-],5.3,-8.8,-12.5,-7.5,-8.6,-5.2
CCCCn1c(CCNC(=O)c2ccco2)nc2ccccc21,1.9,1.0,-2.5,-7.3,7.7,15.6
CCOC(=O)c1ccc(NC(=O)c2nc[nH]c2C(=O)N[C@@H](C)C(=O)OC(C)(C)C)cc1,-15.6,3.3,19.5,-3.9,-4.9,4.0
CCCN(CC(=O)Nc1ccc(F)c(F)c1F)C(=O)C1=COCCO1,4.7,-1.6,-6.1,6.8,-6.3,4.5
N#Cc1c(-c2c(Cl)cccc2Cl)noc1/C=C/Nc1ccc(C(=O)O)cc1,0.1,-10.0,58.8*,-7.1,-16.2,38.4
CCn1c(SCC(=O)Nc2nccs2)nnc1-c1ccccn1,-2.2,0.7,4.2,3.7,-6.2,3.8
Cc1ccc(Oc2nc(CN3CCOCC3)nc3sc4c(c23)CCC(C)C4)cc1C (configuration not stated),22.8,-0.2,24.9,-3.0,120.2*,14.2
CCCC/C(C)=N/NC(=O)CN(c1ccc(Br)cc1)S(=O)(=O)c1ccccc1,-9.8,-3.9,11.2,2.0,-5.8,-13.0
O=C(/C=C/c1ccc(Br)cc1)NC(=S)NNC(=O)c1ccco1,-23.9,2.0,106.0*,4.1,18.8,16.7
CCCC(C)C(=O)Nc1nc(C)c(-c2csc(Nc3ccc(Cl)cc3)n2)s1 (configuration not stated),50.7,99.6*,7.4,1.4,42.9,-1.4
Cn1c(C(=O)OC(C(=O)NC2CCCC2)c2ccncc2)cc2sccc21 (configuration not stated),20.2,-2.6,-3.0,-1.9,1.6,-12.6
CC(C)C1OC2c3cccc4cccc(c34)C2N1c1ccccc1 (configuration not stated),2.9,-8.1,79.8*,-8.4,7.8,-4.9
COc1ccc(CC(=O)NCC2CCCN(Cc3cc(OC)cc(OC)c3)C2)cc1 (configuration not stated),57.7*,.,-2.4,1.0,-7.5,-27.0
CCOc1ccc(CN2CCN(c3cc(C)nc4c5c(C)cc(C)nc5nn34)CC2)cc1,0.4,.,-6.5,42.9,.,.
Cc1cc(N2CCN(C)CC2)nc2ccc(NC(=O)c3ccccc3F)cc12,65.3*,0.1,4.4,-4.9,-8.7,6.3
CC1=CC(C)(C)N(S(=O)(=O)c2ccc(F)cc2)c2ccccc21,-29.4,-3.1,5.4,12.6,.,31.1
C#Cc1cccc(C(=O)N2CCCC(Nc3cccc(F)c3)C2)c1 (configuration not stated),-10.0,0.1,-0.8,-27.4,-7.6,20.7
Cc1ccc2c(CN3CCN(Cc4ccccc4)CC3)cc(=O)oc2c1,58.5*,-1.8,1.2,12.5,2.9,-37.4
SMILES,T cruzi repl,Beta cell apopt,SKKanGAS inh,Calb FLC,CSC inhib,Mdm2 MdmX PPI
CC(CCC(C)C(C)(C)C)[C@@H]1CC[C@H]2C3C[C@H](OS(O)(=S)=S)[C@H]4C[C@H](OS(O)(=S)=S)[C@@H](OS(O)(=S)=S)C[C@]4(C)[C@H]3CC[C@]12C (some centres not stated) (tested in a mixture with another compound),.,-0.8,.,.,98.4*,-18.5
CCOC(=O)C1=NN(C(=O)c2ccc(C)cc2)C(O)(c2ccc(Cl)cc2)C1 (configuration not stated),-0.8,-0.7,55.3*,?,-2.1,5.4
O=c1cc(CN2CCN(Cc3ccccc3)CC2)c2ccc(O)cc2o1,55.9*,.,-2.0,-8.0,-7.0,18.4
COc1cc(NC(=O)C(C)Oc2ccccc2)ccc1NC(=O)COc1ccccc1 (configuration not stated),4.4,-9.1,?,10.4,2.1,27.5
COc1cccc(N2C(=O)C3NN=C(C(=O)CN4C(=O)c5ccccc5C4=O)C3C2=O)c1 (configuration not stated),?,-1.7,52.3*,-3.3,-7.8,-19.6
CC(C)(C)c1ccc(-c2nc(C#N)c(N3CCC(C(N)=O)CC3)o2)cc1,5.4,-0.3,1.8,-6.8,-14.4,7.4
Cc1cc(Cl)ccc1OCCCC(=O)NC1CCN(C)CC1,71.3*,0.8,-5.9,-9.9,.,19.4
Cc1c(C(=O)Nc2cccc(Cl)c2)c2ccccn2c1CCc1ccncc1,55.8*,.,4.1,11.3,.,.
Cc1cc(NC(=O)c2ccc(NC(=O)C3CC3)cc2)no1,-4.8,.,-2.9,-9.4,.,-27.0
CCOC(=O)c1c(NC(=O)Cc2cccs2)sc(C(=O)NC2CCCC2)c1C,16.9,7.7,-2.0,-0.2,12.3,28.1
CC(=O)Nc1ccc(CC(=O)NCCC(c2ccccc2)c2ccccc2)cc1,-2.5,16.6,-0.5,-6.1,32.8,24.0
Clc1ccc(OCCn2ccnc2)cc1Cl,59.2*,-4.9,-1.2,-42.5,0.9,4.8
Cc1[nH]c2ccccc2c1C1=NNC(=Nc2ccc(F)cc2)SC1,6.8,10.2,.,.,35.4,23.7
Cc1[nH]c2ccccc2c1CC#N,-16.8,-1.5,-3.5,4.6,-16.0,13.5
COc1cccc(CN(C(=O)Cc2c[nH]c3ccccc23)C(C(=O)NC2CCCCC2)c2cccs2)c1 (configuration not stated),54.8*,15.1,44.0,29.5,5.7,21.5
CC(=O)N1CCc2cc(S(=O)(=O)N3CCc4ccccc43)ccc21,17.7,.,52.3*,12.9,1.2,0.1
O=C(Nc1cccc(S(=O)(=O)N2CCCCCC2)c1)c1cncc(Br)c1,.,-0.9,.,.,-12.3,30.8
Cc1ccc(C)c(NC(=O)c2nc(-c3ccccc3)n(-c3ccccc3)n2)c1,-3.1,4.9,1.0,9.9,-7.7,38.3
CCC(=O)N1c2ccc(S(=O)(=O)CCC(=O)N3CCn4c3nc3ccccc34)cc2CC1C (configuration not stated),13.4,2.6,-3.3,80.6*,4.4,42.5
CS(=O)(=O)c1nc(-c2ccccc2)cc(C(F)(F)F)n1,65.1*,107.7*,-22.5,61.6,107.2*,-31.6
CN(CC(=O)Nc1ccccc1C(F)(F)F)C(=O)CSCc1ccccc1,-5.7,0.7,-13.7,-4.4,-14.3,14.7
O=C(CCCOc1ccc(Cl)cc1Cl)NCCc1ccccn1,3.7,-13.6,7.4,-10.5,-14.1,23.8
O=c1c2ccccc2nc(COc2ccccc2)n1/N=C/c1ccc(O)c(O)c1,2.3,5.7,1.0,-0.8,35.3,16.0
COc1ccc(C(C(=O)NC2CCCC2)N(C(=O)c2snc(-c3ccc(F)cc3)c2N)c2ccc(OC)cc2)cc1 (configuration not stated),60.4*,15.0,8.3,-8.6,-9.1,20.8
CC(C)(C)c1csc(NC(=O)c2ccccc2O)n1,-7.7,12.3,15.8,31.6,28.3,-31.1
